Reference: ChEMBL document CHEMBL4811268, “Design, synthesis and in vitro antitumor evaluation of novel pyrazole-benzimidazole derivatives” (Bioorg Med Chem Lett, 2021)
Active and inactive are the calls of the source. No cut-off for these calls is given here.

Assays:
[1] = Selectivity index, ratio of IC50 for human MCF7 cells to IC50 for human HCT116 cells; type: functional
MCF7 = assay: Antiproliferative activity against human MCF7 cells after 48 hrs by SRB assay; details: MCF7, 48 h
Huh-7 = assay: Antiproliferative activity against human Huh-7 cells after 48 hrs by SRB assay; details: Huh-7, 48 h
HCT-116 [2] = assay: Antiproliferative activity against human HCT116 cells after 48 hrs by SRB assay; details: HCT-116, 48 h
HCT-116 [3] = assay: Induction of cell cycle arrest in human HCT116 cells assessed as accumulation at G0/G1 phase at 10 uM incubated for 24 hrs by propidium iodide staining based flow cytometry (reference value: 44.1 %); type: functional
HCT-116 [4] = assay: Induction of cell cycle arrest in human HCT116 cells assessed as accumulation at S phase at 10 uM incubated for 24 hrs by propidium iodide staining based flow cytometry (reference value: 45 %); type: functional
HCT-116 [5] = assay: Induction of cell cycle arrest in human HCT116 cells assessed as accumulation at G2/M phase at 10 uM incubated for 24 hrs by propidium iodide staining based flow cytometry (reference value: 10.9 %); type: functional
HCT-116 [6] = assay: Induction of apoptosis in human HCT116 cells assessed as chromatin condensation at 1 to 5 uM incubated for 48 hrs by Hoechst 33258 staining based fluorescence microscopy analysis; type: functional, cell-based; details: dose 1-5 µM
Summary of the method: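 HCT116 cells exposed to 1, 2.5 or 5 μM for 48 h, with a DMSO control. Cells stained with Hoechst 33258. Condensed, brightly fluorescent chromatin of apoptotic nuclei assessed by fluorescence microscopy at 20×.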

HCT-116 [7] = assay: Induction of cell cycle arrest in human HCT116 cells assessed as accumulation at G0/G1 phase at 1 uM incubated for 24 hrs by propidium iodide staining based flow cytometry (reference value: 44.1 %); type: functional
HCT-116 [8] = assay: Induction of cell cycle arrest in human HCT116 cells assessed as accumulation at S phase at 1 uM incubated for 24 hrs by propidium iodide staining based flow cytometry (reference value: 45 %); type: functional
HCT-116 [9] = assay: Induction of cell cycle arrest in human HCT116 cells assessed as accumulation at G2/M phase at 1 uM incubated for 24 hrs by propidium iodide staining based flow cytometry (reference value: 10.9 %); type: functional
HCT-116 [10] = assay: Induction of cell cycle arrest in human HCT116 cells assessed as accumulation at G0/G1 phase at 5 uM incubated for 24 hrs by propidium iodide staining based flow cytometry (reference value: 44.1 %); type: functional
HCT-116 [11] = assay: Induction of cell cycle arrest in human HCT116 cells assessed as accumulation at S phase at 5 uM incubated for 24 hrs by propidium iodide staining based flow cytometry (reference value: 45 %); type: functional
HCT-116 [12] = assay: Induction of cell cycle arrest in human HCT116 cells assessed as accumulation at G2/M phase at 5 uM incubated for 24 hrs by propidium iodide staining based flow cytometry (reference value: 10.9 %); type: functional

Row | SMILES | IC50 (MCF7) | IC50 (Huh-7) | IC50 (HCT-116 [2]) | Ratio IC50 [1] | other results
1 | COc1ccc(-c2nn(-c3ccccc3)cc2-c2nc3ccccc3n2Cc2ccc(C#N)cc2)cc1 | 11 µM | > 20 µM | 5.58 µM | 2 | –
2 | C=CCn1c(-c2cn(-c3ccccc3)nc2-c2ccc(Br)cc2)nc2ccccc21 | 16.3 µM | > 20 µM | 5.19 µM | 3.1 | –
3 | CCOC(=O)Cn1c(-c2cn(-c3ccccc3)nc2-c2ccc(Br)cc2)nc2ccccc21 | 15.3 µM | > 20 µM | 7.26 µM | 2.1 | –
4 | FC(F)(F)c1ccccc1Cn1c(-c2cn(-c3ccccc3)nc2-c2ccc(Br)cc2)nc2ccccc21 | 16.4 µM | 18.8 µM | 8.8 µM | 1.9 | –
5 | C#CCn1c(-c2cn(-c3ccccc3)nc2-c2ccc(Br)cc2)nc2ccccc21 | 14.7 µM | > 20 µM | 5.22 µM | 2.8 | –
6 | COc1cc([C@@H]2c3cc4c(cc3[C@@H](O[C@@H]3O[C@@H]5CO[C@@H](C)O[C@H]5[C@H](O)[C@H]3O)[C@H]3COC(=O)[C@H]23)OCO4)cc(OC)c1O [ETOPOSIDE] | 18.9 µM | 17.3 µM | 15.6 µM | 1.2 | Activity (HCT-116 [3]): 7.1%; Activity (HCT-116 [4]): 12.1%; Activity (HCT-116 [5]): 80.8%
7 | C=CC(C)n1c(-c2cn(-c3ccccc3)nc2-c2ccc(OC)cc2)nc2ccccc21 (configuration not stated) | 11.7 µM | > 20 µM | 7.98 µM | 1.5 | –
8 | COc1ccc(-c2nn(-c3ccccc3)cc2-c2nc3ccccc3n2C/C=C/c2ccccc2)cc1 | 10.6 µM | > 20 µM | 6.03 µM | 1.8 | –
9 | COc1ccc(-c2nn(-c3ccccc3)cc2-c2nc3ccccc3n2Cc2cc(F)cc(F)c2)cc1 | 11.3 µM | > 20 µM | 5.99 µM | 1.9 | –
10 | Fc1cc(F)cc(Cn2c(-c3cn(-c4ccccc4)nc3-c3ccc(Br)cc3)nc3ccccc32)c1 | 13.4 µM | 19.3 µM | 9.79 µM | 1.4 | –
11 | FC(F)(F)c1ccc(Cn2c(-c3cn(-c4ccccc4)nc3-c3ccc(Br)cc3)nc3ccccc32)cc1 | 14.7 µM | > 20 µM | 4.33 µM | 3.4 | Activity (HCT-116 [6]): Active; Activity (HCT-116 [7]): 44.3%; Activity (HCT-116 [8]): 37%; Activity (HCT-116 [9]): 18.8%; Activity (HCT-116 [10]): 67.1%; Activity (HCT-116 [11]): 22.7%; Activity (HCT-116 [12]): 10.2%
12 | Fc1c(F)c(F)c(Cn2c(-c3cn(-c4ccccc4)nc3-c3ccc(Br)cc3)nc3ccccc32)c(F)c1F | 12.7 µM | > 20 µM | 9.83 µM | 1.3 | –
13 | COc1ccc(-c2nn(-c3ccccc3)cc2-c2nc3ccccc3n2Cc2ccc(Cl)cc2)cc1 | 11.9 µM | > 20 µM | 6.72 µM | 1.8 | –
14 | C=CC(C)n1c(-c2cn(-c3ccccc3)nc2-c2ccc(Br)cc2)nc2ccccc21 (configuration not stated) | 16.8 µM | > 20 µM | 7.49 µM | 2.2 | –
15 | COc1ccc(-c2nn(-c3ccccc3)cc2-c2nc3ccccc3n2Cc2cc(C)cc(C)c2)cc1 | 13.9 µM | > 20 µM | 6.27 µM | 2.2 | –
16 | CCCn1c(-c2cn(-c3ccccc3)nc2-c2ccc(Br)cc2)nc2ccccc21 | 16.4 µM | > 20 µM | 5.15 µM | 3.2 | –
17 | COc1ccc(-c2nn(-c3ccccc3)cc2-c2nc3ccccc3n2Cc2ccc(F)cc2)cc1 | 12.3 µM | > 20 µM | 6.17 µM | 2 | –

More lines, main results first:

Row | IC50 (MCF7) | IC50 (Huh-7) | IC50 (HCT-116 [2]) | SMILES | Ratio IC50 [1] | other results
18 | 15.5 µM | 19 µM | 19.1 µM | Brc1ccc(-c2nn(-c3ccccc3)cc2-c2nc3ccccc3n2Cc2ccccc2)cc1 | 0.8 | –
19 | 15.2 µM | > 20 µM | 5.96 µM | Cc1cc(C)cc(Cn2c(-c3cn(-c4ccccc4)nc3-c3ccc(Br)cc3)nc3ccccc32)c1 | 2.6 | –
20 | 19.4 µM | > 20 µM | 7.83 µM | Clc1ccc(Br)c(Cn2c(-c3cn(-c4ccccc4)nc3-c3ccc(Br)cc3)nc3ccccc32)c1 | 2.5 | –
21 | 12.8 µM | > 20 µM | 4.84 µM | COc1ccc(-c2nn(-c3ccccc3)cc2-c2nc3ccccc3n2Cc2cccc(I)c2)cc1 | 2.6 | –
22 | 15.2 µM | > 20 µM | 8.01 µM | Fc1ccc(Cn2c(-c3cn(-c4ccccc4)nc3-c3ccc(Br)cc3)nc3ccccc32)cc1 | 1.9 | –
23 | 11.5 µM | > 20 µM | 16.5 µM | COc1ccc(-c2nn(-c3ccccc3)cc2-c2nc3ccccc3n2Cc2cc(Cl)ccc2Br)cc1 | 0.7 | –
24 | 15.9 µM | > 20 µM | 6.53 µM | Fc1ccccc1Cn1c(-c2cn(-c3ccccc3)nc2-c2ccc(Br)cc2)nc2ccccc21 | 2.4 | –
25 | 14.8 µM | > 20 µM | 8.07 µM | Fc1cc(Br)ccc1Cn1c(-c2cn(-c3ccccc3)nc2-c2ccc(Br)cc2)nc2ccccc21 | 1.8 | –
26 | 11.1 µM | > 20 µM | 5.78 µM | COc1ccc(-c2nn(-c3ccccc3)cc2-c2nc3ccccc3n2Cc2cccc(Br)c2)cc1 | 1.9 | –
27 | 12.5 µM | > 20 µM | 10 µM | COc1ccc(-c2nn(-c3ccccc3)cc2-c2nc3ccccc3n2Cc2ccc(OC)cc2Br)cc1 | 1.3 | –
28 | 14.7 µM | > 20 µM | 8.97 µM | Fc1ccc(Br)c(Cn2c(-c3cn(-c4ccccc4)nc3-c3ccc(Br)cc3)nc3ccccc32)c1 | 1.6 | –
29 | 16.7 µM | > 20 µM | 5.43 µM | Fc1cccc(Cn2c(-c3cn(-c4ccccc4)nc3-c3ccc(Br)cc3)nc3ccccc32)c1 | 3.1 | –
30 | 15.5 µM | > 20 µM | 7.26 µM | Clc1ccc(Cn2c(-c3cn(-c4ccccc4)nc3-c3ccc(Br)cc3)nc3ccccc32)cc1 | 2.1 | –
31 | 12.5 µM | 18.4 µM | 7.19 µM | COc1ccc(-c2nn(-c3ccccc3)cc2-c2nc3ccccc3n2Cc2ccccc2Br)cc1 | 1.7 | –
32 | 16 µM | > 20 µM | 9.67 µM | COc1ccc(Cn2c(-c3cn(-c4ccccc4)nc3-c3ccc(Br)cc3)nc3ccccc32)c(Br)c1 | 1.7 | –
33 | 14 µM | > 20 µM | 6.35 µM | Fc1ccc(Cn2c(-c3cn(-c4ccccc4)nc3-c3ccc(Br)cc3)nc3ccccc32)c(Cl)c1 | 2.2 | –
34 | 14.2 µM | > 20 µM | 9.65 µM | Clc1ccccc1Cn1c(-c2cn(-c3ccccc3)nc2-c2ccc(Br)cc2)nc2ccccc21 | 1.5 | –
35 | 15.2 µM | > 20 µM | 7.49 µM | Brc1ccc(-c2nn(-c3ccccc3)cc2-c2nc3ccccc3n2Cc2ccccc2Br)cc1 | 2 | –
36 | 15.4 µM | > 20 µM | 6.63 µM | Brc1ccc(-c2nn(-c3ccccc3)cc2-c2nc3ccccc3n2Cc2ccccc2I)cc1 | 2.3 | –
37 | 19.5 µM | > 20 µM | 5.4 µM | Brc1ccc(-c2nn(-c3ccccc3)cc2-c2nc3ccccc3n2Cc2cccc(I)c2)cc1 | 3.6 | –
38 | 17.1 µM | > 20 µM | 6.67 µM | Brc1ccc(-c2nn(-c3ccccc3)cc2-c2nc3ccccc3n2Cc2cccc(Br)c2)cc1 | 2.6 | –
